# Assay results: PMC7475184 (Heliyon, 2020)
# Assays:
# [1] = tested on: Carbapenems-resistant Acinetobacter baumannii (12–666); assay: Antibacterial activity, microdilution method; type: cell-based; conditions: for MIC, CRAB: MDR clinical isolate, microdilution; for MIC: Acinetobacter baumannii, read-out: MIC, CRAB
# Method in brief: (§1)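 Drug-resistant clinical isolates from a university hospital, tested by broth microdilution in Mueller Hinton medium. Test compounds at 200, 100, 50, 25, 12.5, 6.25 and 3.12 μg/mL. Levofloxacin positive control at the same concentrations; DMSO (6%–0.09%, v/v) negative control. MIC taken as the lowest concentration inhibiting bacterial growth. Three repeat experiments.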
# [2] = tested on: carbapenems-resistant Klebsiella pneumoniae (OXA-48 positive); assay: Antibacterial activity, microdilution method; type: cell-based; conditions: for MIC, KPRO: MDR clinical isolate, microdilution; for MIC: Klebsiella pneumoniae, read-out: MIC, KPRO
# Method in brief: as §1
# [3] = tested on: P. aeruginosa resistant to carbapenems (13–1391); assay: Antibacterial activity, microdilution method; type: cell-based, Pseudomonas aeruginosa; conditions: for MIC, PARC: MDR clinical isolate, microdilution; for MIC: Pseudomonas aeruginosa, read-out: MIC, PARC
# Method in brief: as §1
# [4] = tested on: Linezolid-resistant Staphylococcus epidermidis (14–583); assay: Antibacterial activity, microdilution method; type: cell-based; conditions: for MIC, LRSE: MDR clinical isolate, microdilution; for MIC: Staphylococcus epidermidis, read-out: MIC, LRSE
# Method in brief: as §1
# [5] = tested on: Klebsiella pneumoniae producer of ESBL (14–2081); assay: Antibacterial activity, microdilution method; type: cell-based; conditions: for MIC, KPPB: MDR clinical isolate, microdilution; for MIC: Klebsiella pneumoniae, read-out: MIC, KPPB
# Method in brief: as §1
# [6] = tested on: Vancomycin-resistant Enterococcus faecium (10–984); assay: Antibacterial activity, microdilution method; type: cell-based; conditions: for MIC, VREF: MDR clinical isolate, microdilution; for MIC: Enterococcus faecium, read-out: MIC, VREF
# Method in brief: as §1
# [7] = tested on: Methicillin-Resistant Staphylococcus aureus (14–2095); assay: Antibacterial activity, microdilution method; type: cell-based; conditions: for MIC, MRSA: MDR clinical isolate, microdilution; for MIC: Staphylococcus aureus, MRSA, read-out: MIC, MRSA
# Method in brief: as §1
# [8] = tested on: Escherichia coli producing extended-spectrum beta-lactamase (14–2081); assay: Antibacterial activity, microdilution method; type: cell-based; conditions: for MIC, ECPB: MDR clinical isolate, microdilution; for MIC: Escherichia coli, read-out: MIC, ECPB
# Method in brief: as §1
# [9] = tested on: carbapenems-resistant Klebsiella pneumoniae NDM-1+ (14–3335); assay: Antibacterial activity, microdilution method; type: cell-based; conditions: for MIC, KPNDM-1+: MDR clinical isolate, microdilution; for MIC: Klebsiella pneumoniae, read-out: MIC, KPNDM-1+
# Method in brief: as §1
# [10] = tested on: immortalized human hepatocytes (IHH); type: cell-based; conditions: for IC50, IHH: non-cancerous control cells IHH; for IC50: Homo sapiens, Hepatocyte, read-out: IC50, IHH
# Method in brief: (§2)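 Cells grown in DMEM with 10% fetal bovine serum and 2 mM glutamine at 37 °C under 5% CO2. Test compounds at 100, 10, 1, 0.1 and 0.01 μg/mL for a dose-response curve. Viability read with a Cell Titer 96 aqueous kit by absorbance at 450 nm. Paclitaxel reference. Triplicates in three independent experiments; IC50 by regression analysis.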
# [11] = tested on: HeLa (cervical) cells; assay: Cytotoxic activity, Cell Titer 96 proliferation kit; type: cell-based, human; conditions: for IC50, Hela: HeLa cells; for IC50: Homo sapiens, HeLa, read-out: IC50, Hela
# Method in brief: as §2
# [12] = tested on: HepG2 (hepatocellular) cells; assay: as above; type: cell-based, human; conditions: for IC50, HepG2: HepG2 cells; for IC50: Homo sapiens, HepG2, read-out: IC50, HepG2
# Method in brief: as §2
# [13] = tested on: PC3 (prostate) cells; assay: Cytotoxic activity, Cell Titer 96 proliferation kit; type: cell-based, human; conditions: for IC50, PC3: PC3 cells; for IC50: Homo sapiens, PC-3, read-out: IC50, PC3
# Method in brief: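 PC3 cells kept in RPMI-1640 at 37 °C under 5% CO2. Dose-response over 100, 10, 1, 0.1 and 0.01 μg/mL test compound. Viability measured with a Cell Titer 96 aqueous kit by absorbance at 450 nm. Paclitaxel reference. Triplicates in three independent experiments; IC50 derived by regression analysis.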
# [14] = tested on: Hep3B (hepatocellular) cells; assay: Cytotoxic activity, Cell Titer 96 proliferation kit; type: cell-based, human; conditions: for IC50, Hep3B: Hep3B cells; for IC50: Homo sapiens, Hep3B, read-out: IC50, Hep3B
# Method in brief: as §2
# [15] = tested on: A549 (lung) cells; assay: as above; type: cell-based, human; conditions: for IC50, A549: A549 cells; for IC50: Homo sapiens, A549, read-out: IC50, A549
# Method in brief: as §2
# [16] = tested on: MCF7 (breast) cells; assay: as above; type: cell-based, human
# Method in brief: as §2
# [17] = tested on: hepatocellular carcinoma lines; assay: Selectivity Index on hepatocellular carcinoma lines versus IHH; type: cell-based, human; conditions: HepG2 and Hep3B versus IHH
# [18] = tested on: P. aeruginosa; conditions: Vernonia auriculifera screening; ref Kiplimo et al., 2011; cited from earlier work
structure (smiles),measurement,setting,value
"CCCCCCCCCCCCCCCCCCCCCCCC(=O)OCC(COC(C)=O)OC(C)=O (stereo not drawn) [2Ac, 3-(tetracosanoyloxy) propane-1,2-diyl diacetate]","MIC, CRAB",[1],100 µg/mL
same,"MIC, KPRO",[2],>200 µg/mL
same,"MIC, PARC",[3],200 µg/mL
same,"MIC, LRSE",[4],200 µg/mL
same,"MIC, KPPB",[5],>200 µg/mL
same,"MIC, VREF",[6],200 µg/mL
same,"MIC, MRSA",[7],>200 µg/mL
same,"MIC, ECPB",[8],>200 µg/mL
same,"MIC, KPNDM-1+",[9],200 µg/mL
"CC[C@H](CC[C@@H](C)[C@H]1CC[C@H]2[C@@H]3CC=C4C[C@@H](O[C@@H]5O[C@H](COC(C)=O)[C@@H](OC(C)=O)[C@H](OC(C)=O)[C@H]5OC(C)=O)CC[C@]4(C)[C@H]3CC[C@]12C)C(C)C [3Ac, β-sitosteryl β-D-tetraacetyl glucopyranoside]","MIC, CRAB",[1],200 µg/mL
same,"IC50, IHH",[10],78 ± 7 µg/mL
same,"IC50, Hela",[11],63 ± 7 µg/mL
same,"MIC, KPRO",[2],200 µg/mL
same,"MIC, PARC",[3],200 µg/mL
same,"MIC, LRSE",[4],>200 µg/mL
same,"IC50, HepG2",[12],50 ± 3 µg/mL
same,"MIC, KPPB",[5],>200 µg/mL
same,"MIC, VREF",[6],200 µg/mL
same,"MIC, MRSA",[7],>200 µg/mL
same,"IC50, PC3",[13],43 ± 4 µg/mL
same,"IC50, Hep3B",[14],49 ± 4 µg/mL
same,"MIC, ECPB",[8],>200 µg/mL
same,"MIC, KPNDM-1+",[9],>200 µg/mL
same,"IC50, A549",[15],87 ± 8 µg/mL
"CC(=O)OC[C@H]1O[C@@H](O[C@H]2CC[C@]3(C)[C@H]4CC=C5[C@@H]6[C@@H](C)[C@H](C)CC[C@]6(C)CC[C@@]5(C)[C@]4(C)CC[C@H]3C2(C)C)[C@H](OC(C)=O)[C@@H](OC(C)=O)[C@@H]1OC(C)=O [4Ac, α-amyrin tetraacetyl 3-O-β-D-glucopyranoside]","IC50, MCF7",[16],>100 µg/mL
same,"IC50, IHH",[10],>100 µg/mL
same,"IC50, Hela",[11],>100 µg/mL
same,"IC50, HepG2",[12],>100 µg/mL
same,"IC50, PC3",[13],>100 µg/mL
same,"IC50, Hep3B",[14],>100 µg/mL
same,"IC50, A549",[15],>100 µg/mL
"CC(=O)O[C@H]1C(=O)[C@@]2(C)[C@H]([C@H](OC(=O)c3ccccc3)[C@]3(O)C[C@H](OC(=O)[C@H](O)[C@@H](NC(=O)c4ccccc4)c4ccccc4)C(C)=C1C3(C)C)[C@]1(OC(C)=O)CO[C@@H]1C[C@@H]2O [Paclitaxel, reference compound]",IC50,[10],0.0794 µg/mL
same,IC50,[11],0.00478 µg/mL
same,IC50,[12],0.064 µg/mL
same,IC50,[13],0.0102 µg/mL
same,IC50,[14],0.033 µg/mL
same,IC50,[15],0.00512 µg/mL
"CCCCCCCCCCCCCCCCCCCCCCCC(=O)OCC(O)CO (stereo not drawn) [compound 2, 2,3-dihydroxypropyl tetracosanoate]",MIC,[1],200 µg/mL
same,IC50,[10],100 µg/mL
same,IC50,[11],82 ± 8 µg/mL
same,MIC,[2],200 µg/mL
same,MIC,[3],200 µg/mL
same,MIC,[4],200 µg/mL
same,IC50,[12],75 ± 6 µg/mL
same,MIC,[5],> 200 µg/mL
same,MIC,[6],200 µg/mL
same,MIC,[7],> 200 µg/mL
same,IC50,[13],75 ± 5 µg/mL
same,IC50,[14],73 ± 7 µg/mL
same,MIC,[8],> 200 µg/mL
same,MIC,[9],200 µg/mL
same,Selectivity Index (SI) on hepatocellular carcinoma lines,[17],greater than 1
same,IC50,[15],> 100 µg/mL
"C[C@H]1COc2c(N3CCN(C)CC3)c(F)cc3c(=O)c(C(=O)O)cn1c23 [levofloxacin, reference compound]",MIC,[1],12.5 µg/mL
same,MIC,[2],> 50 µg/mL
same,MIC,[3],12.5 µg/mL
same,MIC,[4],6.25 µg/mL
same,MIC,[5],> 50 µg/mL
same,MIC,[6],12.5 µg/mL
same,MIC,[7],12.5 µg/mL
same,MIC,[8],12.5 µg/mL
same,MIC,[9],> 50 µg/mL
C[C@H]1[C@H](C)CC[C@]2(C)CC[C@]3(C)C(=CC[C@@H]4[C@@]5(C)CC[C@H](O)C(C)(C)[C@@H]5CC[C@]43C)[C@H]12 [α-amyrin],"MIC, P. aeruginosa",[18],1000 µg/mL
